Screening data from PubChem.
PKA-R2B activ: PKA-R2B complex activation | P22694+P31323 | PKA-R2B holoenzyme dissociation, Cy5-IP20 fluorescence polarization; R2B truncated from residue 108, S112A mutant; 0% DMSO only, 100% 113 µM cGMP | activation, % at 11.4 µM | 340,000 compounds, 0.079% hits | AID 504700;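 active = activation above a cutoff set at the mean over all compounds plus 3 SD, cut at about 18% in these data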;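 also: higher means more holoenzyme dissociation and a rise in polarization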
Neddylation inh: cullin neddylation inhibition; 360,000 compounds, 0.58% hits; inhibition, % at 25 µM; TR-FRET cullin neddylation, biochemical; P61081+Q13564; AID 651699; in the data active = inhibition above about 36%
Tn6 DDE FP: DD(E)-Tn6 binding inhibition, primary FP screen; P02675; 370,000 compounds, 0.21% hits; Fibrin DD(E) TRITC-Tn6 fluorescence polarization displacement; AID 720509; inhibition, % at 8.3 µM;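 active = inhibition above a per-campaign cutoff: mean of compounds within control limits plus 3 SD, cut at about 15% in these data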;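 also: 0% = median of all compound wells on the plate and 100% = blocking peptide control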
Target sequence (P02675 whole entry, looked up): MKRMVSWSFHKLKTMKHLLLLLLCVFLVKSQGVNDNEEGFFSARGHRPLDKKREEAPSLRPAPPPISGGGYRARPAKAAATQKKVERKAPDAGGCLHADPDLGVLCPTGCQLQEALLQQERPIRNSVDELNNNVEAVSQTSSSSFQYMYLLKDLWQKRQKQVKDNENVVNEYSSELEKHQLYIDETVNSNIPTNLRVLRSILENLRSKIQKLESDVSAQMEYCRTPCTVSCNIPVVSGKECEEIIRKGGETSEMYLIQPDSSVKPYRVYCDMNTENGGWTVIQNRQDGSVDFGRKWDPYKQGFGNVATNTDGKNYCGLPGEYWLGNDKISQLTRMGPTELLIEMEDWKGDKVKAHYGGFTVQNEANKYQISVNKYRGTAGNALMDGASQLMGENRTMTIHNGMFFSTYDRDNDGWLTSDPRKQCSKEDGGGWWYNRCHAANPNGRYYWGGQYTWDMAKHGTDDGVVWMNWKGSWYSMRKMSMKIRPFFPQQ
DDE Tn7 FP inh: inhibitors of Tn7 peptide binding to human fibrin DD(E); P02675; FP displacement of FITC-Tn7 peptide from fibrin DD(E); 0% = median of compound wells per plate; inhibition, % at 8.3 µM; 370,000 compounds, 0.13% hits; AID 720508;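 active = inhibition above the mean of compounds falling within the control limits plus 3 SD of them, cut at about 14% in these data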;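 also: 0% = plate median of compound wells and 100% = 10 µM Aha-Tn7 peptide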
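Assay system: Fibrin-DD(E) protein isolated from polymerized human fibrin clots; read-out basis: percent inhibition; medium: Tris/NaCl/CaCl2 buffer, pH 7.8; signal: FP measurement; incubation: 10 min plus 3 h, room temperature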
PKA-R1A activ: activators of PKA-R1A complex; P00514+P68181; PKA-R1A dissociation, Cy5-IP20 fluorescence polarization; scaled: DMSO 0%, 113 µM cGMP 100%; AID 504707; activation, % at 11.4 µM; 340,000 compounds, 0.083% hits;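 active = percent activation above the mean of all tested compounds plus 3 SD, cut at about 19% in these data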;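 also: higher means more PKAc released from R1A so a rise in polarization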
R2B FP artifact: FP assay interference, PKA-R2B counter-screen; shares compounds with PKA-R2B activ; FP artifact counterscreen, fluorescence polarization; activation, % at 11.4 µM; 270 compounds, 6% hits; AID 504796; in the data active = activation above about 20%;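 also: Cy5 labelled IP20 peptide probe with compound but no PKA protein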
PKA-R2B act conf: confirmation of human PKA-R2B complex activators; shares compounds with PKA-R2B activ; fluorescence polarization, activation; activation, % at 11.4 µM; 270 compounds, 9% hits; AID 504797; in the data active = activation above about 19%
Active calls of the source: *. Most compounds without a hit are left out; they make up all but 1% or so of the library.

Results for c1ccc(-c2nnc(OCCN3CCOCC3)c3ccccc23)cc1 ?
PKA-R2B activ: 18.4*; Neddylation inh: 1.3; Tn6 DDE FP: 3.2; DDE Tn7 FP inh: 0.1; PKA-R1A activ: -0.7; R2B FP artifact: -0.4; PKA-R2B act conf: -3.9

What do the screens show for `Cc1c(C)n(CC(O)CN2CCCCC2)c2ccccc12` (stereo unspecified)?
PKA-R2B activ: 0.7; Neddylation inh: 16.3; Tn6 DDE FP: 4.4; DDE Tn7 FP inh: -5.8; PKA-R1A activ: -1.1

Results for COc1ccc(CNC(=O)O[C@H]2CC[C@@]34CCCN3C(=O)CCC[C@H]4[C@H]2C)cc1OC ?
Tn6 DDE FP: -1.1; DDE Tn7 FP inh: -0.3

How did CC1=CC2=NC(=O)CC(C)(C(=O)N(CC(=O)NC(C)(C)C)C3CCCC3)N2C=C1 (stereo unspecified) do in these assays?
PKA-R2B activ: 22.3*; Neddylation inh: 17.8; Tn6 DDE FP: 6.9; DDE Tn7 FP inh: 5.6; PKA-R1A activ: -3.9; R2B FP artifact: -1.2; PKA-R2B act conf: -1.1

Results for COc1cccc(Nc2nc(NCCO)nc(N3CCCC3)n2)c1 ?
PKA-R2B activ: 22.0*; Neddylation inh: 1.9; Tn6 DDE FP: -2.9; DDE Tn7 FP inh: -7.8; PKA-R1A activ: 7.2; R2B FP artifact: -1.2; PKA-R2B act conf: 1.1

Results for COc1ccc(Nc2nc(N3CCN(S(C)(=O)=O)CC3)nc3ccccc23)c(OC)c1 ?
PKA-R2B activ: -5.4; Tn6 DDE FP: -5.8; DDE Tn7 FP inh: -5.1; PKA-R1A activ: -6.5

Results for COc1ccc(NC(=O)CCNC(=O)Cn2cnc3ccccc3c2=O)cc1OC ?
PKA-R2B activ: 21.1*; Neddylation inh: 5.7; Tn6 DDE FP: -1.5; DDE Tn7 FP inh: -1.8; PKA-R1A activ: -1.5; R2B FP artifact: 2.4; PKA-R2B act conf: -3.0

Results for CCOC(=O)C1=C(c2ccccc2)NC(SCC(=O)Nc2ccccc2C)=C(C#N)C1c1ccco1 (stereo unspecified) ?
PKA-R2B activ: 18.6*; Neddylation inh: 21.4; Tn6 DDE FP: -6.8; DDE Tn7 FP inh: 3.2; PKA-R1A activ: 2.1; R2B FP artifact: 4.3; PKA-R2B act conf: 0.8

What do the screens show for `CN1C2=N[C@@H](c3ccc4c(c3)OCO4)CC(=O)N2/C(=C\c2ccccc2)[C@@H]1c1ccccc1`?
Tn6 DDE FP: -3.1; DDE Tn7 FP inh: 2.1

What do the screens show for `Cc1ccc2c(CC(=O)O)coc2c1`?
PKA-R2B activ: 19.1*; Neddylation inh: -3.4; Tn6 DDE FP: -1.1; DDE Tn7 FP inh: 4.4; PKA-R1A activ: 7.5; R2B FP artifact: -0.1; PKA-R2B act conf: -0.6

Results for CC(NC(=O)Cc1ccc(F)cc1)c1ccc(F)cc1 (stereo unspecified) ?
PKA-R2B activ: 19.4*; Neddylation inh: 11.4; Tn6 DDE FP: 0.1; DDE Tn7 FP inh: -5.2; PKA-R1A activ: 2.3; R2B FP artifact: 1.0; PKA-R2B act conf: 6.2

Results for COc1ccc(OC)c(C(=O)NC(CC(N)=O)c2ccc(N3CCN(c4ccccn4)CC3)c([N+](=O)[O-])c2)c1 (stereo unspecified) ?
PKA-R2B activ: 20.9*; Neddylation inh: -42.7; Tn6 DDE FP: -3.4; DDE Tn7 FP inh: 1.0; PKA-R1A activ: -3.6; R2B FP artifact: -2.7; PKA-R2B act conf: 1.8

How did CCOc1ccc(/C=C2\NCCc3cc(OCC)c(OCC)cc32)cc1OCC do in these assays?
Tn6 DDE FP: -2.6; DDE Tn7 FP inh: 0.0

What do the screens show for `COc1ccc(NS(=O)(=O)c2cc(NC(=O)c3ccccc3F)ccc2N2CCCC2)cc1`?
PKA-R2B activ: 19.3*; Neddylation inh: 9.2; Tn6 DDE FP: -2.7; DDE Tn7 FP inh: -4.2; PKA-R1A activ: -9.9; R2B FP artifact: -3.4; PKA-R2B act conf: -2.9

How did C=CCN1[C@H](CC(C)C)COc2cc(F)ccc2S1(=O)=O do in these assays?
Tn6 DDE FP: 0.7; DDE Tn7 FP inh: 6.3

How did COCC(=O)Nc1cccc(C(F)(F)F)c1 do in these assays?
PKA-R2B activ: 19.2*; Neddylation inh: 3.7; Tn6 DDE FP: 7.6; DDE Tn7 FP inh: 4.3; PKA-R1A activ: 5.9; R2B FP artifact: -0.4; PKA-R2B act conf: -1.1

Results for Cn1c(CCCOc2ccc(Cl)cc2Cl)nnc1SCC(=O)Nc1nccs1 ?
PKA-R2B activ: 20.4*; Neddylation inh: 2.5; Tn6 DDE FP: -7.5; DDE Tn7 FP inh: 0.4; PKA-R1A activ: -1.0; R2B FP artifact: -0.1; PKA-R2B act conf: 2.2

Results for C[C@H]1CN[C@H](CCO)/C1=C\c1ccccc1 ?
PKA-R2B activ: -6.6; Neddylation inh: -1.7; Tn6 DDE FP: 2.0; DDE Tn7 FP inh: -5.8; PKA-R1A activ: 4.2

Results for CCC(NC(=O)OCc1ccccc1)C(=O)Oc1ccc2ccc(=O)oc2c1 (stereo unspecified) ?
PKA-R2B activ: 18.8*; Neddylation inh: 36.1; Tn6 DDE FP: 5.2; DDE Tn7 FP inh: -2.8; PKA-R1A activ: -15.2; R2B FP artifact: 0.4; PKA-R2B act conf: 2.9

Results for CCOc1ccc(NC(=O)CN2C(=O)NC3(CCCCCC3)C2=O)cc1 ?
PKA-R2B activ: 20.0*; Neddylation inh: -1.3; Tn6 DDE FP: 3.1; DDE Tn7 FP inh: -4.5; PKA-R1A activ: -3.6; R2B FP artifact: -3.1; PKA-R2B act conf: -2.8

How did Cc1ccccc1C(=O)NC1CCCCN(Cc2cccc(F)c2)C1=O (stereo unspecified) do in these assays?
Tn6 DDE FP: 1.0; DDE Tn7 FP inh: 0.4

Results for CCOC(=O)N1CCC(Nc2c(NCCCN(C)Cc3ccccc3)c(=O)c2=O)CC1 ?
PKA-R2B activ: 20.1*; Neddylation inh: 3.2; Tn6 DDE FP: -3.0; DDE Tn7 FP inh: 0.6; PKA-R1A activ: 10.0; R2B FP artifact: 0.4; PKA-R2B act conf: 1.9

Results for COc1ccc(CCn2cnn3c(=O)c4ccccc4nc3c2=O)cc1OC ?
Tn6 DDE FP: 0.7; DDE Tn7 FP inh: -2.3

How did COC(=O)[C@@H](NC(=O)c1ccc(OC2CCN(Cc3ccccn3)CC2)cc1)C(C)C do in these assays?
PKA-R2B activ: 19.5*; Neddylation inh: -1.5; Tn6 DDE FP: 4.0; DDE Tn7 FP inh: 4.0; PKA-R1A activ: 6.5; R2B FP artifact: -1.3; PKA-R2B act conf: -1.6

What do the screens show for `O=C(NC1CCCCC1)c1ccc(Br)o1`?
PKA-R2B activ: 18.4*; Neddylation inh: 3.7; Tn6 DDE FP: -4.9; DDE Tn7 FP inh: -2.7; PKA-R1A activ: -8.9; R2B FP artifact: -3.2; PKA-R2B act conf: 2.4

What do the screens show for `Cc1ccc(N2C(=O)c3cccc4c(C(=O)O)ccc(c34)C2=O)cc1`?
Tn6 DDE FP: -2.9; DDE Tn7 FP inh: 2.5
